Data reported in ChEMBL document CHEMBL1123044, “Benzodiazepine receptor binding and anticonflict activity in a series of 3,6-disubstituted pyridazino[4,3-c]isoquinolines devoid of anticonvulsant properties” (J Med Chem, 1985).

Columns and labels:
Rattus norvegicus = experiment: In vivo minimal effective dose for anticonflict activity by intraperitoneal administration in rats by the Vogel conflict procedure.; assay type: functional; settings: ip, read-out: MED
Outline: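 Male Wistar rats deprived of food 24 h and water 48 h; 10 per dose given compound ip in 0.5% methocel (4 mL/kg) 30 min before test. After 15 s free drinking of sweetened milk, 0.3 mA shocks were delivered through the spout in alternating 5-s on/off cycles over 5 min; shocks counted.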

Mus musculus [1] = experiment: Anticonvulsant activity against prevention of tonic extensor seizures in 50% mice in the presence of metrazole (ip administration); assay type: functional
[2] = molecular target: GABA-A receptor; anion channel; experiment: In vitro binding affinity against benzodiazepine receptor using [3H]diazepam as radioligand; assay type: protein-complex assay
[3] = Lethal dose analysed when administered intraperitoneally; assay type: toxicity, organism-based; settings: mouse, in vivo, ip
Outline: (§1)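 Acute toxicity was tested in male CD1 mice in groups of three per dose. Compounds were dispersed in 0.5% methocel and given ip at 10 mL/kg.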

Mus musculus [4] = experiment: Anticonvulsant activity against prevention of tonic extensor seizures in 50% mice in the presence of bicuculline (ip administration); assay type: functional
Outline: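 Male CD1 mice, 10 per dose, given test compound ip in 0.5% methocel (10 mL/kg). Bicuculline, 2 mg/kg sc in aqueous solution, given 30 min later, following the metrazol protocol. ED50 is the dose preventing tonic extensor seizures in 50% of mice, obtained by Finney probit analysis with 95% confidence limits.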

[5] = molecular target: GABA-A receptor; anion channel (Rattus norvegicus) (UniProt O09028+P15431+P18506+P18508+P19969+P20236+P23574+P23576+P28471+P28473+P30191+P62813+P63079+P63138+Q91ZM7+Q9ES14); experiment: Relative binding to GABA-A central benzodiazepine receptor in the presence and absence of 10e-4 M GABA (GABA shift); assay type: protein-complex assay
Outline: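 Rat forebrain membranes incubated in triplicate with 0.4 nM [3H]flunitrazepam and varying ligand concentrations, with or without 0.1 mM GABA, 20 min at 37 °C. Specific binding: total minus binding with 1 μM unlabelled clonazepam. The ratio compares displacement curves obtained without versus with GABA.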

Mus musculus [6] = experiment: Anticonvulsant activity against prevention of tonic extensor seizures in 50% mice in the presence of metrazole (ip administration); 0.11-0.28; assay type: functional
Mus musculus [7] = experiment: Anticonvulsant activity against prevention of tonic extensor seizures in 50% mice in the presence of bicuculline (ip administration); 0.13-0.25; assay type: functional
[8] = Lethal dose analysed in mice when administered intraperitoneally; assay type: toxicity, organism-based; settings: mouse, in vivo, ip; outline: as §1

SMILES | minimal effective dose (Rattus norvegicus) [mg/kg] | ED50 (Mus musculus [1]) [mg/kg] | Ki [2] [µM] | LD50 [3] [mg/kg] | ED50 (Mus musculus [4]) [mg/kg] | GABA ratio [5] | ED50 (Mus musculus [6]) [%] | ED50 (Mus musculus [7]) [%] | LD50 [8] [mg/kg]
COc1ccc(-c2cc3nc(N4CCCC4)c4ccccc4c3nn2)cc1 | 20 | > 100 | 0.0187 | > 600 | > 100 |  |  |  | 
CN1CCN=C(c2ccccc2)c2cc(Cl)ccc21 [MEDAZEPAM] |  |  | 0.528 |  |  | 1.9 |  |  | 
CN(C)c1nc2cc(-c3ccccc3)nnc2c2ccccc12 | 10 | > 100 | 0.0284 | > 600 | > 100 | 1.2 |  |  | 
COCCN(CCOC)c1nc2cc(-c3ccc(OC)cc3)nnc2c2ccccc12 | 10 | > 100 | 1.18 | > 600 | > 100 | 2 |  |  | 
CN1C(=O)CN=C(c2ccccc2)c2cc(Cl)ccc21 [DIAZEPAM] | 0.5 |  |  |  |  |  | 0.2 | 0.18 | 
c1ccc(-c2cc3nc(N4CCCC4)c4ccccc4c3nn2)cc1 | 5 | > 50 | 0.0114 | 300 | > 50 | 1.6 |  |  | 
Clc1nc2cc(-c3ccccc3)nnc2c2ccccc12 |  |  | 6.2 |  |  |  |  |  | 
COc1ccc(-c2cc3nc(N(C)CC(C)O)c4ccccc4c3nn2)cc1 (centres undefined) | 30 | > 100 | 0.221 | > 600 | > 100 | 1.4 |  |  | 
Cc1nnc2ccc(-c3cccc(C(F)(F)F)c3)nn12 [CI-218872] |  |  | 0.198 |  |  |  |  |  | 
Cc1cc2nc(N3CCCC3)c3ccccc3c2nn1 | 20 | > 50 | 0.245 |  | > 50 | 1 |  |  | 200
Oc1nc2cc(-c3ccccc3)nnc2c2ccccc12 |  |  | 1.7 |  |  |  |  |  | 
COc1ccc(-c2cc3nc(N4CCC4)c4ccccc4c3nn2)cc1 | 30 | > 100 | 0.0696 | 600 | > 100 |  |  |  | 
CCN(C)c1nc2cc(-c3ccccc3)nnc2c2ccccc12 | 10 | > 50 | 0.0652 | 300 | > 50 | 1.5 |  |  | 
c1ccc(-c2cc3ncc4ccccc4c3nn2)cc1 |  |  | 4 |  |  |  |  |  | 
CC(C)Oc1nc2cc(-c3ccccc3)nnc2c2ccccc12 |  |  | 1.9 |  |  |  |  |  | 
c1ccc(-c2cc3nc(N4CCOCC4)c4ccccc4c3nn2)cc1 | 15 | > 50 | 0.152 | 200 | > 50 | 1.4 |  |  | 
CCOc1nc2cc(-c3ccccc3)nnc2c2ccccc12 |  |  | 1.5 |  |  |  |  |  | 
CN(C)c1nc2cc(-c3ccc(Cl)cc3)nnc2c2ccccc12 |  |  | 9.3 |  |  |  |  |  | 
COCCN(CCOC)c1nc2cc(-c3ccc(Cl)cc3)nnc2c2ccccc12 |  |  | 32.5 |  |  |  |  |  | 
COc1ccc(-c2cc3nc(N4CCCCC4)c4ccccc4c3nn2)cc1 | 10 | > 100 | 0.658 | > 600 | > 100 |  |  |  | 
CC(O)CN(C)c1nc2cc(-c3ccc(Cl)cc3)nnc2c2ccccc12 (centres undefined) |  |  | 17.8 |  |  |  |  |  | 
COc1ccc(-c2cc3nc(N(C)C)c4ccccc4c3nn2)cc1 | 10 | > 100 | 0.0633 | > 600 | > 100 | 1.7 |  |  | 
COc1ccc(-c2cc3nc(N4CCOCC4)c4ccccc4c3nn2)cc1 | 30 | > 100 | 0.402 | > 600 | > 100 |  |  |  | 
CC(O)CN(C)c1nc2cc(-c3ccccc3)nnc2c2ccccc12 (centres undefined) | 30 | > 50 | 0.136 | 300 | > 50 | 1.4 |  |  | 
Clc1ccc(-c2cc3nc(N4CCCC4)c4ccccc4c3nn2)cc1 |  |  | 3.48 |  |  |  |  |  | 
